The source of these data is ChEMBL document CHEMBL5034008, “Diversity-Oriented A3-Macrocyclization for Studying Influences of Ring-Size and Shape of Cyclic Peptides: CD36 Receptor Modulators” (J Med Chem, 2021).

Assay [1] addresses Platelet glycoprotein 4 (Mus musculus) (UniProt Q08857). Put plainly: Modulation of CD36 receptor in mouse RAW 264.7 cells assessed as inhibition of R-FSL-1-induced NO production pretreated for 30 mins followed by R-FSL-1 stimulation measured after 1140 min by fluorescence plate reader assay. It counts as cell-based. The conditions noted are these: RAW264.7, filed as modulator, time 1170.0 min. Summed up: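 RAW 264.7 cells seeded at 1.5 × 10^5 per well in DMEM with pen/strep. After 2 h, medium changed to DMEM with 0.2% BSA containing peptide. Cells stimulated with R-FSL-1 at 300 ng/mL for 19 h. Nitrite in 25 μL supernatant reacted with 0.5 μg 2,3-diaminonaphthalene in 50 mM phosphate pH 7.5, 15 min at room temperature in the dark, stopped with NaOH. Fluorescence read.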

The target is the same in assay [2]. Put plainly: Modulation of CD36 receptor in mouse RAW 264.7 cells assessed as inhibition of R-FSL-1-induced NO production at competitive receptor binding assay IC50 concentration pretreated for 30 mins followed by R-FSL-1 stimulation measured after 19 hrs by fluorescence plate reader assay relative to R-FSL-1. It is filed as cell-based. Details: scale not given: the % may be the effect or the level left. The conditions noted are these: RAW264.7, time 1170.0 min.

Assay [3] has the same target. Put plainly: Modulation of CD36 receptor in mouse RAW 264.7 cells assessed as inhibition of R-FSL-1-induced TNFalpha production pretreated for 30 mins followed by R-FSL-1 stimulation measured after 4 hrs by ELISA. It counts as cell-based. To be noted: RAW264.7, filed as modulator, time 4.5 hrs. An outline of the steps: (§1)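 RAW 264.7 cells seeded at 1.5 × 10^5 per well and weaned overnight in DMEM with 1% pen/strep. Medium then changed to DMEM with 0.2% BSA. Cells pretreated 30 min with peptide at 10^-7 M, with linear [azaTyr4]-GHRP-6 as reference. Stimulated with R-FSL-1 at 300 ng/mL for 4 h at 37 °C. TNF-α or CCL-2 in supernatant measured by ELISA. Inhibition % = (FSL-1 − treated)/(FSL-1 − basal) × 100.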

For assay [4] the target is unchanged. Put plainly: Modulation of CD36 receptor in mouse RAW 264.7 cells assessed as inhibition of R-FSL-1-induced TNFalpha production at competitive receptor binding assay IC50 concentration pretreated for 30 mins followed by R-FSL-1 stimulation measured after 19 hrs by ELISA relative to R-FSL-1. It counts as cell-based. On the set-up: scale not given: the % may be the effect or the level left. The conditions noted are these: RAW264.7, time 19.5 hrs.

For assay [5] the target is unchanged. Put plainly: Modulation of CD36 receptor in mouse RAW 264.7 cells assessed as inhibition of R-FSL-1-induced CCL-2 production pretreated for 30 mins followed by R-FSL-1 stimulation measured after 4 hrs by ELISA. It is filed as cell-based. To be noted: RAW264.7, filed as modulator, time 4.5 hrs. An outline of the steps: as §1
The target is the same in assay [6]. Put plainly: Modulation of CD36 receptor in mouse RAW 264.7 cells assessed as inhibition of R-FSL-1-induced CCl-2 production at competitive receptor binding assay IC50 concentration pretreated for 30 mins followed by R-FSL-1 stimulation measured after 19 hrs by ELISA relative to R-FSL-1. To be noted: RAW264.7, time 19.5 hrs. Details: scale not given: the % may be the effect or the level left. It counts as cell-based.

Assay [7] has the same target. Put plainly: Modulation of CD36 receptor in mouse BMA3.1A7 cells assessed as inhibition of R-FSL-1-induced IL-1beta production […] measured after 4 hrs by ELISA. It is filed as cell-based. The conditions noted are these: filed as modulator, time 4.5 hrs. Background: An ELISA detects its analyte on a solid surface through an enzyme-linked reagent.
Assay [8] has the same target. Put plainly: Modulation of CD36 receptor in mouse BMA3.1A7 cells assessed as inhibition of R-FSL-1-induced IL-1beta production at competitive receptor binding assay IC50 concentration pretreated for 30 mins followed by R-FSL-1 stimulation measured after 4 hrs by ELISA relative to R-FSL-1. It is filed as cell-based. Details: scale not given: the % may be the effect or the level left. The conditions noted are these: time 4.5 hrs.

For another assay, the target named is Platelet glycoprotein 4 (Rattus norvegicus, UniProt Q07969). Put plainly: Displacement of [125I]-Tyr-Bpa-Ala-hexarelin from rat CD36 receptor in heart tissue membrane incubated for 60 mins by competitive receptor binding assay. It is filed as cell membranes. Summed up:
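Rat heart membranes (50 μg) incubated in the dark with 250,000 cpm [125I]-Tyr-Bpa-Ala-hexarelin in 50 mM Tris-HCl pH 7.4, 2 mM EGTA, 0.05% bacitracin, with competitor at 0.1–10 μM; hexarelin as reference. Nonspecific binding defined with 50 μM peptide. 60 min at 22 °C, then UV photolysis at 365 nm for 15 min at 4 °C. Pellets resolved on 7.5% SDS-PAGE.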
(In general: Displacement assays read how much labelled ligand stays bound in the presence of the test substance.)

Sequence of Platelet glycoprotein 4 (Mus musculus) (Q08857 whole entry): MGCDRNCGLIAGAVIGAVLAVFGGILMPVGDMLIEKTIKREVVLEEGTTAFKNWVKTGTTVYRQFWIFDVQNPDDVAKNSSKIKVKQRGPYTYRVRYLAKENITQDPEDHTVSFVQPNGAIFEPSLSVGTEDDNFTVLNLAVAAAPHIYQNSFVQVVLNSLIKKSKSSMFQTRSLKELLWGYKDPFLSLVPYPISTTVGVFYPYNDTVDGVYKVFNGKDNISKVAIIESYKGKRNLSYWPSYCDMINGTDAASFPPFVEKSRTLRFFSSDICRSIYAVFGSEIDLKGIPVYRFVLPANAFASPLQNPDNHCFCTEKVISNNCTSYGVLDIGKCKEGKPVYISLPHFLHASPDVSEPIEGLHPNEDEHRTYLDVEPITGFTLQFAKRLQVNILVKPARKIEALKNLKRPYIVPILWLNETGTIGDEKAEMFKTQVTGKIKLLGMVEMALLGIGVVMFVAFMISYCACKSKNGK
Sequence of Platelet glycoprotein 4 (Q07969 whole entry): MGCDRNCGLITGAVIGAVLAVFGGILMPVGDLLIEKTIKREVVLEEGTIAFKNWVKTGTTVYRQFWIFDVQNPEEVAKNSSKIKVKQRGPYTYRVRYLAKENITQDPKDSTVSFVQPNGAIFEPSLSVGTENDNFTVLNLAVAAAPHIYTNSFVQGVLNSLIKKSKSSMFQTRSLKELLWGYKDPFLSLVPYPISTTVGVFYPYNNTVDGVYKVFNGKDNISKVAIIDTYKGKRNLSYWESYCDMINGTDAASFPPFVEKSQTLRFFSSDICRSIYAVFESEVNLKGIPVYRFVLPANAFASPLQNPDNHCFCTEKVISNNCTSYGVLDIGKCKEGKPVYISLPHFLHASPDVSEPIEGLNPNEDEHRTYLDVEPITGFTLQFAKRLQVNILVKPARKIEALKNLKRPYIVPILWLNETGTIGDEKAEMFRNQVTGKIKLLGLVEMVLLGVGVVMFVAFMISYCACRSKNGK

In general, IC50 refers to the midpoint of a concentration-inhibition curve. For the compound `C=CCN1CC#CCN(NC(=O)[C@H](C)N)C(=O)N[C@@H](C)C(=O)N[C@@H](Cc2c[nH]c3ccccc23)C(=O)N[C@H](Cc2ccccc2)C(=O)N[C@H](C(N)=O)CCC1`, the Activity amounted to 2.81 µM in [1]; 0% in assay [2]; 4760 pmol in assay [3]; 5% in [4]; 1030 pmol in assay [5]; 8% in assay [6]. The Activity in assay [7] is 381 pmol; in assay [8], 9%. Further, on Platelet glycoprotein 4, the IC50 worked out at 22.8 µM.
With `C=CCN1CC#CCN(NC(=O)[C@H](C)N)C(=O)N[C@H](Cc2c[nH]c3ccccc23)C(=O)N[C@@H](C)C(=O)N[C@@H](Cc2c[nH]c3ccccc23)C(=O)N[C@H](Cc2ccccc2)C(=O)N[C@H](C(N)=O)CCC1`, the Activity in [1] came to 2.52 µM; in assay [2], 15%; in assay [3], 4650 pmol; in assay [4], 8%; in assay [5], 971 pmol; in assay [6] it was 15%. The Activity in assay [7] came out at 411 pmol; in assay [8] it was 0%. The IC50 on Platelet glycoprotein 4 stood at 13.1 µM.
